Assay results from ChEMBL document CHEMBL4011638, “Semisynthetic Flavone-Derived Antimicrobials with Therapeutic Potential against Methicillin-Resistant Staphylococcus aureus (MRSA)” (J Med Chem, 2017).
≈ marks a conversion by molar mass, not a printed value. Calls of active or inactive are those of the source. The calls are words filed in the database; no cut-off is given here.

Legend:
[1] = system: Staphylococcus aureus; assay: Antibacterial activity against Staphylococcus aureus ATCC 29213 infected in C57BL6 mouse keratitis model assessed as log reduction in bacterial burden at 0.5 % administered 4 times daily at 2 hrs interval for 1 day; type: functional
Outline: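 C57BL6 mice, 6–8 weeks, 20–30 g, four per group, anesthetized with ketamine/xylazine. Right cornea scratched (three 1 mm cuts), 10 μL of 6×10^8 CFU/mL S. aureus ATCC 29213 in PBS applied topically. From day 1, 0.5% drug in PBS (12 mM, pH 7.2) given 4 times at 2 h intervals. Corneas homogenized in 0.9% NaCl/0.25% BSA, diluted, plated in duplicate on TSA, 48 h at 35 °C.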

[2] = system: Staphylococcus aureus; assay: Antibacterial activity against methicillin-resistant Staphylococcus aureus DM 9808R after 24 hrs by broth microdilution method; type: functional
Outline: (§1)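 Broth microdilution per CLSI in cation-adjusted Mueller−Hinton broth, in tubes. Compounds dissolved in H2O or DMF, then diluted in PBS to 1000 μg/mL stocks. Serial 2-fold dilutions were made, with final DMF 2.5%. Organisms were grown on TSA at 35 °C for 20 h and adjusted to ~5× 10^5 CFU/mL. Tubes were incubated at 35 °C for 24 h. MIC was the lowest concentration with no visible growth versus control. Biological replicates.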

[3] = system: Staphylococcus aureus; assay: Antibacterial activity against Staphylococcus aureus DM4001R after 24 hrs by broth microdilution method; type: functional; outline: as §1
[4] = system: Staphylococcus aureus; assay: Antibacterial activity against methicillin-resistant Staphylococcus aureus DM 21455 after 24 hrs by broth microdilution method; type: functional; details: DM 21455, 24 h; outline: as §1
[5] = system: Bacillus cereus; assay: Antibacterial activity against Bacillus cereus ATCC 11778 after 24 hrs by broth microdilution method; type: functional; details: ATCC 11778, 24 h
Outline: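 MIC by CLSI broth microdilution in cation-adjusted Mueller–Hinton broth, tubes. Compounds in H2O or DMF, diluted in PBS to 1000 μg/mL stocks, then serial 2-fold dilutions (final DMF 2.5%). Inoculum ~5×10^5 CFU/mL from TSA plates grown 35 °C 20 h. Incubation 35 °C 24 h; MIC = no visible growth vs control. Biological replicates.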

[6] = system: Staphylococcus aureus; assay: Antibacterial activity against methicillin-sensitive Staphylococcus aureus DM4583R after 24 hrs by broth microdilution method; type: functional; outline: as §1
[7] = system: Staphylococcus aureus; assay: Antibacterial activity against methicillin-sensitive Staphylococcus aureus DM4400R after 24 hrs by broth microdilution method; type: functional; outline: as §1
[8] = system: Staphylococcus aureus; assay: Antibacterial activity against methicillin-sensitive Staphylococcus aureus DM4299 after 24 hrs by broth microdilution method; type: functional; details: DM4299, 24 h; outline: as §1
[9] = system: Staphylococcus aureus; assay: Antibacterial activity against methicillin-sensitive Staphylococcus aureus ATCC 29213 after 24 hrs by broth microdilution method; type: functional; details: ATCC 29213, 24 h; outline: as §1
[10] = system: Staphylococcus aureus; assay: Antibacterial activity against methicillin-sensitive Staphylococcus aureus ATCC 6538 after 24 hrs by broth microdilution method; type: functional; details: ATCC 6538, 24 h; outline: as §1
[11] = system: Staphylococcus aureus; assay: Antibacterial activity against methicillin-sensitive Staphylococcus aureus ATCC 29737 after 24 hrs by broth microdilution method; type: functional; details: ATCC 29737, 24 h; outline: as §1
[12] = system: Staphylococcus aureus; assay: Antibacterial activity against methicillin-resistant Staphylococcus aureus DB6506 after 24 hrs by broth microdilution method; type: functional; details: DB6506, 24 h; outline: as §1
[13] = system: Staphylococcus aureus; assay: Antibacterial activity against methicillin-resistant Staphylococcus aureus DB68004 after 24 hrs by broth microdilution method; type: functional; details: DB68004, 24 h; outline: as §1
[14] = system: Staphylococcus aureus; assay: Antibacterial activity against methicillin-resistant Staphylococcus aureus DB57964 after 24 hrs by broth microdilution method; type: functional; details: DB57964, 24 h; outline: as §1
[15] = system: Staphylococcus aureus; assay: Antibacterial activity against methicillin-resistant Staphylococcus aureus ATCC 43300 after 24 hrs by broth microdilution method; type: functional; details: ATCC 43300, 24 h; outline: as §1
[16] = system: Staphylococcus aureus; assay: Antibacterial activity against methicillin-resistant Staphylococcus aureus ATCC 700699 after 24 hrs by broth microdilution method; type: functional; details: ATCC 700699, 24 h; outline: as §1
[17] = system: Staphylococcus aureus; assay: Antibacterial activity against methicillin-resistant Staphylococcus aureus BAA-38 after 24 hrs by broth microdilution method; type: functional; details: BAA-38, 24 h; outline: as §1
[18] = Ratio of HC50 for New Zealand white rabbit RBC to MIC for methicillin-sensitive Staphylococcus aureus DM4583R
Outline: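 HC50 measured on fresh New Zealand white rabbit RBCs, washed three times in PBS, at 4% v/v final. Cells were incubated with 2-fold serial dilutions (DMF final 0.5%) at 37 °C for 1 h, then centrifuged. Supernatant absorbance was read at 576 nm, with PBS as 0% and 2% Triton X-100 as 100% lysis. HC50 is the concentration lysing 50% of cells, divided by MIC from broth microdilution.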

[19] = system: Staphylococcus aureus; assay: Induction of plasma membrane permeability in methicillin-resistant Staphylococcus aureus DM9808R assessed as increase in fluorescence intensity at 12.5 ug/ml measured every 1 sec for 50 mins by SYTOX green dye based fluorimetric assay; type: functional
Outline: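 Exponential-phase MRSA DM9808R grown on TSA, washed twice and resuspended in PBS (10 mM, pH 7) to OD600 0.2. Cells were loaded with 0.3 μM SYTOX Green in the dark until fluorescence stabilized. Test samples were then added (final DMF 0.5%). Fluorescence at ex 504/em 523 nm was recorded every 1 s for 50 min. Biological replicates.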

[20] = system: Lipid bilayer; assay: Membrane permeabilization activity in DOPE/DOPG large unilamellar liposomes assessed as leakage of calcein at 1:4 to 1:8 compound to lipid ratio by fluorescence assay
[21] = system: Staphylococcus aureus; assay: Ratio of MIC for Staphylococcus aureus ATCC 29213 after […] passages to MIC for Staphylococcus aureus ATCC 29213; type: functional
Outline: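 Serial passage. Initial MIC was determined against S. aureus ATCC29213 by broth microdilution. Bacteria from duplicate tubes at 0.5× MIC were diluted to ~5 × 10^5 CFU/mL for the next MIC round. Each round was incubated at 35 °C for 24 h and the fold increase in MIC recorded. Gatifloxacin and norfloxacin served as comparators. Repeated for 17 passages, biological replicates.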

With C[C@H]1COc2c(N3CCN(C)CC3)c(F)cc3c(=O)c(C(=O)O)cn1c23 the Activity [1] was “Active”.
CN[C@H](CC(C)C)C(=O)N[C@H]1C(=O)N[C@@H](CC(N)=O)C(=O)N[C@H]2C(=O)N[C@H]3C(=O)N[C@H](C(=O)N[C@H](C(=O)O)c4cc(O)cc(O)c4-c4cc3ccc4O)[C@H](O)c3ccc(c(Cl)c3)Oc3cc2cc(c3O[C@@H]2O[C@H](CO)[C@@H](O)[C@H](O)[C@H]2O[C@H]2C[C@](C)(N)[C@H](O)[C@H](C)O2)Oc2ccc(cc2Cl)[C@H]1O [VANCOMYCIN] showed an MIC [2] of 2.2 µM, an MIC [3] of 1.1 µM and an MIC [4] of 1.1 µM. The MIC [5] was 1.1 µM, the MIC [6] was 1.56 µg/mL (≈ 1.08 µM) and the MIC [7] was 0.78 µg/mL (≈ 0.538 µM). The MIC [8] was 1.56 µg/mL (≈ 1.08 µM), the MIC [9] was 1.56 µg/mL (≈ 1.08 µM) and the MIC [10] was 0.78 µg/mL (≈ 0.538 µM). The MIC [11] was 0.78 µg/mL (≈ 0.538 µM), the MIC [12] was 0.78 µg/mL (≈ 0.538 µM) and the MIC [13] was 1.56 µg/mL (≈ 1.08 µM). For the same compound, the MIC [14] was 0.78 µg/mL (≈ 0.538 µM), the MIC [15] was 0.78 µg/mL (≈ 0.538 µM) and the MIC [16] was 1.56 µg/mL (≈ 1.08 µM). The MIC [17] was 1.56 µg/mL (≈ 1.08 µM).
N=C(N)NCCCCC(=O)Nc1cc(C(F)(F)F)cc(NC(=O)c2cc(C(=O)Nc3cc(C(F)(F)F)cc(NC(=O)CCCCNC(=N)N)c3O[C@@H]3CCNC3)ncn2)c1O[C@@H]1CCNC1 [BRILACIDIN] gave an MIC [6] of 1 µg/mL (≈ 1.07 µM), an MIC [7] of 1 µg/mL (≈ 1.07 µM) and an MIC [8] of 1 µg/mL (≈ 1.07 µM). It also gave an MIC [9] of 1 µg/mL (≈ 1.07 µM), an MIC [10] of 1 µg/mL (≈ 1.07 µM) and an MIC [11] of 1 µg/mL (≈ 1.07 µM). It also gave an MIC [12] of 1 µg/mL (≈ 1.07 µM), an MIC [13] of 1 µg/mL (≈ 1.07 µM) and an MIC [14] of 1 µg/mL (≈ 1.07 µM). For the same compound, the MIC [15] was 1 µg/mL (≈ 1.07 µM), the MIC [16] was 1 µg/mL (≈ 1.07 µM) and the MIC [17] was 1 µg/mL (≈ 1.07 µM). For the same compound, the Ratio [18] was 558.
Work on CCN(CC)CCOc1cc(O)c2c(=O)c(OCCN(CC)CC)c(-c3ccc(OC)cc3)oc2c1CC=C(C)C yielded an MIC [2] greater than 50 µg/mL, an MIC [3] of 50 µg/mL and an MIC [4] of 50 µg/mL. For the same compound, the MIC [5] was greater than 50 µg/mL.
Compound COC(=O)[C@H](Cc1cnc[nH]1)NC(=O)COc1cc(O)c2c(=O)c(OCC(=O)N[C@@H](Cc3cnc[nH]3)C(=O)OC)c(-c3ccc(OC)cc3)oc2c1CC=C(C)C has an MIC [2] greater than 63.5 µM, an MIC [3] greater than 63.5 µM and an MIC [4] greater than 63.5 µM. For the same compound, the MIC [5] was greater than 63.5 µM, the Activity [19] was “inactive” and the Activity [20] was less than 5%.
For CCN(CC)CCCCCCOc1cc(O)c2c(=O)c(OCCCCCCN(CC)CC)c(-c3ccc(OC)cc3)oc2c1CC=C(C)C, the MIC [2] was 3.13 µg/mL, the MIC [3] was 6.25 µg/mL and the MIC [4] was 3.13 µg/mL. It also gave an MIC [5] of 12.5 µg/mL.
With CCN(CC)CCCCCCCCOc1cc(O)c2c(=O)c(OCCCCCCCCN(CC)CC)c(-c3ccc(OC)cc3)oc2c1CC=C(C)C the MIC [2] was greater than 50 µg/mL, the MIC [3] was greater than 50 µg/mL and the MIC [4] was greater than 50 µg/mL. For the same compound, the MIC [5] was greater than 50 µg/mL.
Compound CC(C)(C)c1cc(C(C)(C)C)c2[nH]c(C(C)(C)C)c(C[C@H](NC(=O)[C@@H](N)CCCNC(=N)N)C(=O)N[C@@H](CCCNC(=N)N)C(=O)NCCc3ccccc3)c2c1 [LTX-109] has an MIC [6] of 4 µg/mL (≈ 5.08 µM), an MIC [7] of 4 µg/mL (≈ 5.08 µM) and an MIC [8] of 4 µg/mL (≈ 5.08 µM). The MIC [9] was 4 µg/mL (≈ 5.08 µM), the MIC [10] was 4 µg/mL (≈ 5.08 µM) and the MIC [11] was 4 µg/mL (≈ 5.08 µM). For the same compound, the MIC [12] was 4 µg/mL (≈ 5.08 µM), the MIC [13] was 4 µg/mL (≈ 5.08 µM) and the MIC [14] was 4 µg/mL (≈ 5.08 µM). For the same compound, the MIC [15] was 4 µg/mL (≈ 5.08 µM), the MIC [16] was 4 µg/mL (≈ 5.08 µM) and the MIC [17] was 4 µg/mL (≈ 5.08 µM). For the same compound, the Ratio [18] was 44.
Compound CCn1cc(C(=O)O)c(=O)c2cc(F)c(N3CCNCC3)cc21 [NORFLOXACIN] has a Ratio [21] of 128.
